Assay results from different studies.
Protocols differ between the studies behind these lines.
Cell line: NCI-H522
Read-out: cell growth or viability

Structure (SMILES)	assay	setting	endpoint	result
Cc1n(Cc2ccc3ccccc3n2)cc[n+]1Cc1ccc2ccccc2c1	SRB	–	TGI	1460 nM
O=C1NC(=NCc2cccs2)S/C1=C\c1ccc2ncccc2c1	–	–	IC50	> 10000 nM
COc1ccc(C(=O)/C=C/c2cccnc2)cc1S(N)(=O)=O	SRB	10 µM	inhibition	168%
c1ccc2cc(Cn3cc[n+](Cc4ccc5ccccc5c4)c3)ccc2c1	SRB	–	TGI	3110 nM
COc1ccc(C(=O)/C=C/c2ccccc2Br)cc1S(N)(=O)=O	SRB	48 h	GI50	1800 nM
O=C1Nc2ccccc2C1=NNc1nnc2n1N=C(c1ccccc1)CS2	SRB	10 µM	inhibition	57%
COc1cc(-c2ccc(-c3ccc(C(=N)N)nc3)s2)cc(OC)c1OC	SRB	–	GI50	1800 nM
CCCc1n(Cc2ccc3ccccc3n2)cc[n+]1Cc1ccc2ccccc2c1	SRB	–	TGI	1130 nM
COc1ccccc1/C=C/C(=O)c1ccc(OC)c(S(N)(=O)=O)c1	SRB	10 µM	inhibition	110%
CCc1n(Cc2ccc3ccccc3n2)cc[n+]1Cc1ccc2ccccc2n1	SRB	–	TGI	1490 nM
COc1ccc(C(=O)/C=C/c2cccc3ccccc23)cc1S(N)(=O)=O	SRB	48 h	GI50	1600 nM
COc1ccc(-c2ccc(-c3ccc(C(=N)N)nc3)s2)cc1	SRB	–	GI50	1900 nM
Cc1cc(C)n(C(=S)[S][Au][PH](CCCCCC[PH]([Au][S]C(=S)n2nc(C)cc2C)(c2ccccc2)c2ccccc2)(c2ccccc2)c2ccccc2)n1	SRB	–	GI50	1240 nM
